# Measured values: ChEMBL document CHEMBL1142269, “Imidazo[4,5-c]quinolines as inhibitors of the PI3K/PKB-pathway” (Bioorg Med Chem Lett, 2008)
# Tests used:
# [1] = molecular target: T1, 3-phosphoinositide-dependent protein kinase 1 (Homo sapiens, UniProt O15530); assay: Inhibition of PDK1
# T1 sequence (O15530 whole entry): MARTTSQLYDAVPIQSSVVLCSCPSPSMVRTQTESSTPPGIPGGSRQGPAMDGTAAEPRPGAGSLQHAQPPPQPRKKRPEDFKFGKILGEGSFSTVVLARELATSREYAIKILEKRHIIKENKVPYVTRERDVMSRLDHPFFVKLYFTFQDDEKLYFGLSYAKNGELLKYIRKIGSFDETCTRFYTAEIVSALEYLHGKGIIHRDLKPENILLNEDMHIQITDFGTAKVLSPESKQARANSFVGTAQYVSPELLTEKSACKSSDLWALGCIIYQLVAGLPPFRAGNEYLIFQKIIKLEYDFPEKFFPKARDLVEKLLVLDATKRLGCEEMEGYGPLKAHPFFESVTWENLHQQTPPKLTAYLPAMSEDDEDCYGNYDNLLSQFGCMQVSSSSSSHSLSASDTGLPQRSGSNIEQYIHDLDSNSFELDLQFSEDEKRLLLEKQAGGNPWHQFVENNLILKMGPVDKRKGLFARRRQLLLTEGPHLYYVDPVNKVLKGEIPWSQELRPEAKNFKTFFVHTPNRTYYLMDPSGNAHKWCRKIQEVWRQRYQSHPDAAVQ
# In short: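 Biochemical PDK1 enzymatic activity assay at 10 µM ATP; IC50 determined.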
# [2] = Antiproliferative activity against human U87MG cells; type: functional, cell-based, U-87MG ATCC; settings: U-87 MG
# In short: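 Antiproliferation run in vitro on U87MG cells; potency expressed as EC50.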
# [3] = molecular target: Phosphatidylinositol 4,5-bisphosphate 3-kinase catalytic subunit gamma isoform (Homo sapiens, UniProt P48736); assay: Inhibition of PI3K p110gamma
# Chain of Phosphatidylinositol 4,5-bisphosphate 3-kinase catalytic subunit gamma isoform (P48736 whole entry, canonical isoform): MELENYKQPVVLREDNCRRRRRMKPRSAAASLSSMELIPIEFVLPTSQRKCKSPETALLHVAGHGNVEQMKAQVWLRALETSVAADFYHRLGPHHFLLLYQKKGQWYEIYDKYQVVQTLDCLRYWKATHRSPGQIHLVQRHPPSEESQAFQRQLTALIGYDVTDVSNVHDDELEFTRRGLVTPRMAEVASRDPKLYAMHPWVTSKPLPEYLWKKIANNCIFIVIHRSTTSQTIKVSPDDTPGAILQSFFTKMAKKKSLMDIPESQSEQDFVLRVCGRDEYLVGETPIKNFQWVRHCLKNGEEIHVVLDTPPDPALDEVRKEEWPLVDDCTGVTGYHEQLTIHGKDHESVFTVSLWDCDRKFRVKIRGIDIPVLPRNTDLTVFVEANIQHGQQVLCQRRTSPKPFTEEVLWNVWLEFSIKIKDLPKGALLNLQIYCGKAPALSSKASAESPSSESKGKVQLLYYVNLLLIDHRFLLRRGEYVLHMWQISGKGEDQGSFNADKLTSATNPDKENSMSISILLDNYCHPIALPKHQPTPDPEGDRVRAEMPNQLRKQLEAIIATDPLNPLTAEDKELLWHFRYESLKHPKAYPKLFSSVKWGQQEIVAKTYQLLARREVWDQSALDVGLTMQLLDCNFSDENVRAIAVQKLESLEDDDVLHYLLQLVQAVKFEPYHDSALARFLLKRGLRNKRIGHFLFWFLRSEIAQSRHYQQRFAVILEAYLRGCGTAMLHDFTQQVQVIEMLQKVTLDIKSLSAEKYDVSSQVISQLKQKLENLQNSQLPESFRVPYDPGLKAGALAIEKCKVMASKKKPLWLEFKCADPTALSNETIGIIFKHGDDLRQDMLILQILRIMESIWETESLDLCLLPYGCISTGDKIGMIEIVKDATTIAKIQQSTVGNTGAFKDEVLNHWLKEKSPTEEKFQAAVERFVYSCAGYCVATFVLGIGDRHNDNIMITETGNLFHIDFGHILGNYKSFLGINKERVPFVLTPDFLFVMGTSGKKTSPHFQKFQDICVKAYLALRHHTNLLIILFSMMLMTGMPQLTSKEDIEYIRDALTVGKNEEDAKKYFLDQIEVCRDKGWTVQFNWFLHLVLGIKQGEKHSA
# [4] = Antitumor activity in athymic mouse bearing human PC3M tumor assessed as reduction of tumor growth at 75 mg/kg, po bid after 15 days; type: functional, PC-3M; parameters: scale not given: the % may be the effect or the level left
# In short: (§1)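 PC3M tumour-bearing mice, compound formulated in NMP/PEG300, given orally twice per day at 50 or 75 mg/kg. Tumour volume read on day 15. T/C = mean difference of treated group ÷ mean difference of vehicle-treated control group × 100.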
# [5] = Antitumor activity in athymic mouse bearing human PC3M tumor assessed as reduction of tumor growth at 50 mg/kg, po bid after 15 days; type: functional, PC-3M; parameters: scale not given: the % may be the effect or the level left; in short: as §1
# [6] = molecular target: Phosphatidylinositol 4,5-bisphosphate 3-kinase catalytic subunit beta isoform (Homo sapiens, UniProt P42338); assay: Inhibition of PI3K p110beta
# Chain of Phosphatidylinositol 4,5-bisphosphate 3-kinase catalytic subunit beta isoform (P42338 whole entry, canonical isoform): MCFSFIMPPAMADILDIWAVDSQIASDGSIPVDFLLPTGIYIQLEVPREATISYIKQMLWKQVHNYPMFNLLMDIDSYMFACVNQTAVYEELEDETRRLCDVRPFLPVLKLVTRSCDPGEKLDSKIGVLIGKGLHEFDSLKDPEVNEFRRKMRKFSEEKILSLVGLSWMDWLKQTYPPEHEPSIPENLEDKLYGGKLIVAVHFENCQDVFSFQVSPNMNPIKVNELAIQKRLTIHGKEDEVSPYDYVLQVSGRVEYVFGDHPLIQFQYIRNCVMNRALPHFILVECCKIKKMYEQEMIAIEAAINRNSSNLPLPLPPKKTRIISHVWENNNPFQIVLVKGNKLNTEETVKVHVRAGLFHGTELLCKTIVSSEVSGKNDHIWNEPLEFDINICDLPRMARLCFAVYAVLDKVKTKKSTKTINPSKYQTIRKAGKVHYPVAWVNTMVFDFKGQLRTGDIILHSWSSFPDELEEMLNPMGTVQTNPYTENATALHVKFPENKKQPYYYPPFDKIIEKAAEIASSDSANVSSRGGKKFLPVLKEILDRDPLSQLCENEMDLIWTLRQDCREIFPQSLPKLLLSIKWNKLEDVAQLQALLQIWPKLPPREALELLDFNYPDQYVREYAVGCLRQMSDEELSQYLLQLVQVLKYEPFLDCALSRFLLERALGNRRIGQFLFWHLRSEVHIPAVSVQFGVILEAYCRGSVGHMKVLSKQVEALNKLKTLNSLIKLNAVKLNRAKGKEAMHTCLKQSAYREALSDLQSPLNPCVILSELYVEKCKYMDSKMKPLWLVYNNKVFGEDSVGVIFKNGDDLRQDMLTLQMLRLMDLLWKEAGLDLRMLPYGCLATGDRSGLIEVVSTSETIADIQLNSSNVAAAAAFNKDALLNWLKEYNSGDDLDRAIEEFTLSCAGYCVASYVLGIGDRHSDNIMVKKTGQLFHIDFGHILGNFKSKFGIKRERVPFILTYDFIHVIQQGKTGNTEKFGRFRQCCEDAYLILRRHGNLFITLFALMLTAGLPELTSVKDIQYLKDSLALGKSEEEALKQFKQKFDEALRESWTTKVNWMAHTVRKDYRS
# [7] = molecular target: T2, Phosphatidylinositol 4,5-bisphosphate 3-kinase catalytic subunit delta isoform (Homo sapiens, UniProt O00329); assay: Inhibition of PI3K p110delta
# T2 sequence (O00329 whole entry): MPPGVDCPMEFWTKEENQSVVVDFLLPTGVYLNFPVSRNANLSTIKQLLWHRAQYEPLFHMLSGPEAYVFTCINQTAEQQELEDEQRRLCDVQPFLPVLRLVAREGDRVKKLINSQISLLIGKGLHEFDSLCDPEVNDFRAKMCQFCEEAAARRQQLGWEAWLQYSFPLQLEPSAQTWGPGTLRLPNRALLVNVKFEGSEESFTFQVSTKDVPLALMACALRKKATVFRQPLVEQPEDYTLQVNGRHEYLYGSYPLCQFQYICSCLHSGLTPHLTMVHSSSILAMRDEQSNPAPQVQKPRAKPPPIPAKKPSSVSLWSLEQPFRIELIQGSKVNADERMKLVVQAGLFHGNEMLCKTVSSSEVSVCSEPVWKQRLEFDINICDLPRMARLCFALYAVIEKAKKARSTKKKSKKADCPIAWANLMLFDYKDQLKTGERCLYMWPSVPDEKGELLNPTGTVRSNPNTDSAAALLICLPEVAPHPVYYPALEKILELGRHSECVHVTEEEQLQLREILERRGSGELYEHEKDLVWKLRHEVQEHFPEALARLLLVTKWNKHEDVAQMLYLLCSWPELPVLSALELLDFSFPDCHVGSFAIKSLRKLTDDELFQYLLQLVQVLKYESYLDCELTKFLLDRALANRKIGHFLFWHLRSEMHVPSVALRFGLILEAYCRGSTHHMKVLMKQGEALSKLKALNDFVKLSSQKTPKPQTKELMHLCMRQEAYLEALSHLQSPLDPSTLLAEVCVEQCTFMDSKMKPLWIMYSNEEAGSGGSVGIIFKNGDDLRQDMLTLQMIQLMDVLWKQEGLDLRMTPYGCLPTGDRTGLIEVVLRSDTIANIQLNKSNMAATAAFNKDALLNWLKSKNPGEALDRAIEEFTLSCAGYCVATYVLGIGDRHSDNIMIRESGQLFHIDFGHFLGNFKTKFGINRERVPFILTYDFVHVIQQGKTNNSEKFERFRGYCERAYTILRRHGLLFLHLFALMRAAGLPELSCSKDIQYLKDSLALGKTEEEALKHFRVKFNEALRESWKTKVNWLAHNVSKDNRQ
# [8] = molecular target: Phosphatidylinositol 4,5-bisphosphate 3-kinase catalytic subunit alpha isoform (Homo sapiens, UniProt P42336); assay: Inhibition of PI3K p110alpha
# Chain of Phosphatidylinositol 4,5-bisphosphate 3-kinase catalytic subunit alpha isoform (P42336 whole entry, canonical isoform): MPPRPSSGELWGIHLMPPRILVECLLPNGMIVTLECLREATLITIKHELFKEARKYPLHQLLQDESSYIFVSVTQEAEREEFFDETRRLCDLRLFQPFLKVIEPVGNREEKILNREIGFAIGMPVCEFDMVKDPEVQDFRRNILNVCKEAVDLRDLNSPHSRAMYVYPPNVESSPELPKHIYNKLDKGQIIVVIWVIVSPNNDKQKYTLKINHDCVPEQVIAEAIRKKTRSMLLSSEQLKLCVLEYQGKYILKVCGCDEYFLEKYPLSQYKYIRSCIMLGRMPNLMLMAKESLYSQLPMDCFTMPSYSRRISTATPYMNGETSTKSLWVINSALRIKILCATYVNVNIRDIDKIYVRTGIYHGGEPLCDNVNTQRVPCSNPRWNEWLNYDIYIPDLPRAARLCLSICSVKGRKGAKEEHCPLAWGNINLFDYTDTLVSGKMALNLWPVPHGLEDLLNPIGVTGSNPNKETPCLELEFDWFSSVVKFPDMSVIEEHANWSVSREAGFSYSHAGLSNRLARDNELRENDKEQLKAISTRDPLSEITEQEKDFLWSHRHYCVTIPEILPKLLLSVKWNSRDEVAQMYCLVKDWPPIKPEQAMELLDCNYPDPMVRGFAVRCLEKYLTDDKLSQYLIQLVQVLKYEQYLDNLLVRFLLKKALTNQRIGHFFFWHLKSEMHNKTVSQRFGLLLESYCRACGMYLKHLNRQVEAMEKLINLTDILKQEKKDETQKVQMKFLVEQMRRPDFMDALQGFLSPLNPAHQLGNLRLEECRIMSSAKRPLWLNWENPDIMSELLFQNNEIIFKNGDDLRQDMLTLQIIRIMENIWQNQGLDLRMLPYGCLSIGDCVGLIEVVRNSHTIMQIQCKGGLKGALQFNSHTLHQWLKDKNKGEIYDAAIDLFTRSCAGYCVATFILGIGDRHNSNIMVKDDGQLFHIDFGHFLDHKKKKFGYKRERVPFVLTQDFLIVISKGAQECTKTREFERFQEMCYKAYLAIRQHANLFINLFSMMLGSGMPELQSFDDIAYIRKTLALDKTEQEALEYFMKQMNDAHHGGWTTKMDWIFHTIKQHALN
# [9] = Antitumor activity in mouse bearing human PC3M tumor assessed as reduction of tumor growth at 50 mg/kg, po bid after 27 days; type: functional, PC-3M; parameters: scale not given: the % may be the effect or the level left
# In short: (§2)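 PC3M tumour-bearing mice, oral dosing twice per day at 50 or 60 mg/kg in NMP/PEG300 vehicle. T/C taken on day 27 as mean difference of treated group over mean difference of vehicle control, ×100. Significance by one-way ANOVA followed by post hoc Dunnett's test versus control.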
# [10] = Antitumor activity in mouse bearing human PC3M tumor assessed as reduction of tumor growth at 60 mg/kg, po bid after 27 days; type: functional, PC-3M; parameters: scale not given: the % may be the effect or the level left; in short: as §2
# [11] = molecular target: RAC-alpha serine/threonine-protein kinase (Homo sapiens) (UniProt P31749); assay: Inhibition of PKB at 10 uM
# Chain of RAC-alpha serine/threonine-protein kinase (Homo sapiens) (P31749 whole entry): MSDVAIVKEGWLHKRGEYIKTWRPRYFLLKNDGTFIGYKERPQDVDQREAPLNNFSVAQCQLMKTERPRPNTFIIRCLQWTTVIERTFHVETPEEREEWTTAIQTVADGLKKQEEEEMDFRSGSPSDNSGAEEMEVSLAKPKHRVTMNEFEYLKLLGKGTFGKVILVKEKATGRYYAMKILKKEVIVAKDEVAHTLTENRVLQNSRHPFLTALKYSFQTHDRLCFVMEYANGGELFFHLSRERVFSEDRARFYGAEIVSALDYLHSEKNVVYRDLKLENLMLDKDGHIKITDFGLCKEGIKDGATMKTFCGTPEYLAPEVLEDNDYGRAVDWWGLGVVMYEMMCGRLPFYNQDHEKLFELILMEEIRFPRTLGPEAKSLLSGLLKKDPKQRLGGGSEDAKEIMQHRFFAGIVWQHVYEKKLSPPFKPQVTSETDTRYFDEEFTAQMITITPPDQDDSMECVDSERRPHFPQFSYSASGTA
# [12] = Inhibition of PKA at 10 uM
SMILES,IC50 [1] [nM],IC50 [3] [nM],IC50 [6] [nM],IC50 [7] [nM],IC50 [8] [nM],inhibition [11] [%],inhibition [12] [%],EC50 [2] [nM],Activity [4] [%],Activity [5] [%],Activity [9] [%],Activity [10] [%]
Cn1c(=O)n(-c2ccc(C(C)(C)C#N)cc2)c2c3cc(C#Cc4cccnc4)ccc3ncc21,> 25000,382,2340,201,72,,,13,,,31,9
CC(C)(C#N)c1ccc(-n2cnc3cnc4ccc(C#Cc5cccnc5)cc4c32)cc1,150,,,,,,,446,,,,
N#CCc1ccc(-n2cnc3cnc4ccc(C#Cc5cccnc5)cc4c32)cc1,34,67,432,98,64,0,24,416,,,,

# Now from value to compound, other results behind:
IC50 [1] [nM],IC50 [3] [nM],IC50 [6] [nM],IC50 [7] [nM],IC50 [8] [nM],inhibition [11] [%],inhibition [12] [%],SMILES,EC50 [2] [nM],Activity [4] [%],Activity [5] [%],Activity [9] [%],Activity [10] [%]
110,,,,,,,Cc1nc2cnc3ccc(C#Cc4cccnc4)cc3c2n1-c1ccc(CC#N)cc1,275,,,,
245,117,446,35,56,,,Cc1nc2cnc3ccc(C#Cc4cccnc4)cc3c2n1-c1ccc(C(C)C#N)cc1 (stereo not given),143,50,85,,
327,,,,,,,CCc1nc2cnc3ccc(C#Cc4cccnc4)cc3c2n1-c1ccc(CC#N)cc1,400,,,,
